Reference: ChEMBL document CHEMBL4368898, “Tridecaptin-inspired antimicrobial peptides with activity against multidrug-resistant Gram-negative bacteria” (Medchemcomm, 2019)
In brackets after ≈: the same amount, converted by molar mass. Where a SMILES comes first, the peptide text is derived from it. [ ]: non-standard residue; d: D form. The star is where a group is joined. d(aIle) = CC[C@H](C)[C@@H](N)C(=O)O; dOrn = NCCC[C@@H](N)C(=O)O; dDab = NCC[C@@H](N)C(=O)O; Octanoyl = CCCCCCCC(=O)*; Orn = NCCC[C@H](N)C(=O)O; Dab = NCC[C@H](N)C(=O)O

Experiments:
Format in all cases: functional
[1] = tested on: Acinetobacter baumannii; experiment: Antimicrobial activity against carbapenemase-producing Acinetobacter baumannii ACM 11 assessed as inhibition of bacterial growth incubated for 18 hrs by CLSI based serial broth dilution method; details: ACM 11, 18 h
Outline: (§1)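 MIC by microbroth dilution, run in duplicate, reported in μg mL−1 to three significant figures. The Gram-negative panel includes environmental isolates from sewage-contaminated water in Lebanon and clinical isolates from patients. Strains are classed by carbapenemase production.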

[2] = tested on: Klebsiella pneumoniae; experiment: Antimicrobial activity against carbapenemase-producing Klebsiella pneumoniae IMP 216 assessed as inhibition of bacterial growth incubated for 18 hrs by CLSI based serial broth dilution method; details: IMP 216, 18 h; outline: as §1
[3] = tested on: Klebsiella pneumoniae; experiment: Antimicrobial activity against carbapenemase-non-producing Klebsiella pneumoniae assessed as inhibition of bacterial growth incubated for 18 hrs by CLSI based serial broth dilution method; outline: as §1
[4] = tested on: Klebsiella pneumoniae; experiment: Antimicrobial activity against carbapenemase-producing Klebsiella pneumoniae IMP 177 assessed as inhibition of bacterial growth incubated for 18 hrs by CLSI based serial broth dilution method; details: IMP 177, 18 h; outline: as §1
[5] = tested on: Klebsiella pneumoniae; experiment: Antimicrobial activity against carbapenemase-producing Klebsiella pneumoniae IMP 485 assessed as inhibition of bacterial growth incubated for 18 hrs by CLSI based serial broth dilution method; details: IMP 485, 18 h; outline: as §1
[6] = tested on: Klebsiella pneumoniae; experiment: Antimicrobial activity against carbapenemase-producing Klebsiella pneumoniae IMP 170 assessed as inhibition of bacterial growth incubated for 18 hrs by CLSI based serial broth dilution method; details: IMP 170, 18 h; outline: as §1
[7] = tested on: Pseudomonas oleovorans; experiment: Antimicrobial activity against carbapenemase-non-producing Pseudomonas pseudoalcaligenes assessed as inhibition of bacterial growth incubated for 18 hrs by CLSI based serial broth dilution method; details: Ectopseudomonas oleovorans; outline: as §1
[8] = tested on: Klebsiella pneumoniae; experiment: Antimicrobial activity against carbapenemase-producing Klebsiella pneumoniae IMP 204 assessed as inhibition of bacterial growth incubated for 18 hrs by CLSI based serial broth dilution method; details: IMP 204, 18 h; outline: as §1
[9] = tested on: Enterobacter cloacae; experiment: Antimicrobial activity against carbapenemase-producing Enterobacter cloacae […] assessed as inhibition of bacterial growth incubated for 18 hrs by CLSI based serial broth dilution method; outline: as §1
[10] = tested on: Acinetobacter baumannii; experiment: Antimicrobial activity against carbapenemase-non-producing Acinetobacter baumannii assessed as inhibition of bacterial growth incubated for 18 hrs by CLSI based serial broth dilution method; outline: as §1
[11] = tested on: Acinetobacter baumannii; experiment: Antimicrobial activity against carbapenemase-producing Acinetobacter baumannii ACM 29 assessed as inhibition of bacterial growth incubated for 18 hrs by CLSI based serial broth dilution method; details: ACM 29, 18 h; outline: as §1

SMILES	MIC [1] [µg/mL]	MIC [2] [µg/mL]	MIC [3] [µg/mL]	MIC [4] [µg/mL]	MIC [5] [µg/mL]	MIC [6] [µg/mL]	MIC [7] [µg/mL]	MIC [8] [µg/mL]	MIC [9] [µg/mL]	MIC [10] [µg/mL]	MIC [11] [µg/mL]
CCCCCCCC(=O)N[C@@H](C(=O)N[C@H](CCN)C(=O)NCC(=O)N[C@H](CO)C(=O)N[C@H](Cc1c[nH]c2ccccc12)C(=O)N[C@@H](CO)C(=O)N[C@@H](CCN)C(=O)N[C@H](CCN)C(=O)N[C@@H](Cc1ccccc1)C(=O)N[C@@H](CCC(=O)O)C(=O)N[C@H](C(=O)N[C@@H](C(=O)N[C@@H](C)C(=O)O)[C@@H](C)CC)C(C)C)C(C)C	25 (≈ 16.4 µM)	6.25 (≈ 4.11 µM)	6.25 (≈ 4.11 µM)	6.25 (≈ 4.11 µM)	6.25 (≈ 4.11 µM)	6.25 (≈ 4.11 µM)	50 (≈ 32.9 µM)	12.5 (≈ 8.22 µM)	3.13 (≈ 2.06 µM)	12.5 (≈ 8.22 µM)	25 (≈ 16.4 µM)
CCCCCCCC(=O)N[C@@H](C(=O)N[C@H](CCCN)C(=O)NCC(=O)N[C@H](CO)C(=O)N[C@H](Cc1c[nH]c2ccccc12)C(=O)N[C@@H](CO)C(=O)N[C@@H](CCCN)C(=O)N[C@H](CCN)C(=O)N[C@@H](Cc1ccccc1)C(=O)N[C@@H](CCC(=O)O)C(=O)N[C@H](C(=O)N[C@@H](C(=O)N[C@@H](C)C(=O)O)[C@@H](C)CC)C(C)C)C(C)C (Octanoyl-[dV][dOrn]G[dS][dW]S[Orn][dDab]FEV[d(aIle)]A-OH)	50 (≈ 32.3 µM)	25 (≈ 16.1 µM)	100 (≈ 64.6 µM)	25 (≈ 16.1 µM)	25 (≈ 16.1 µM)	25 (≈ 16.1 µM)	12.5 (≈ 8.07 µM)	25 (≈ 16.1 µM)	25 (≈ 16.1 µM)	100 (≈ 64.6 µM)	50 (≈ 32.3 µM)
CCCCCCCC(=O)N[C@@H](C(=O)N[C@H](CCCCN)C(=O)NCC(=O)N[C@H](CO)C(=O)N[C@H](Cc1c[nH]c2ccccc12)C(=O)N[C@@H](CO)C(=O)N[C@@H](CCCCN)C(=O)N[C@H](CCN)C(=O)N[C@@H](Cc1ccccc1)C(=O)N[C@@H](CCC(=O)O)C(=O)N[C@H](C(=O)N[C@@H](C(=O)N[C@@H](C)C(=O)O)[C@@H](C)CC)C(C)C)C(C)C (Octanoyl-[dV][dK]G[dS][dW]SK[dDab]FEV[d(aIle)]A-OH)	25 (≈ 15.9 µM)	25 (≈ 15.9 µM)	50 (≈ 31.7 µM)	25 (≈ 15.9 µM)	25 (≈ 15.9 µM)	25 (≈ 15.9 µM)	25 (≈ 15.9 µM)	25 (≈ 15.9 µM)	25 (≈ 15.9 µM)	50 (≈ 31.7 µM)	50 (≈ 31.7 µM)
CCCCCCCC(=O)N[C@@H](C(=O)N[C@H](CCN)C(=O)NCC(=O)N[C@H](CO)C(=O)N[C@H](Cc1c[nH]c2ccccc12)C(=O)N[C@@H](CO)C(=O)N[C@@H](CCN)C(=O)N[C@H](CCN)C(=O)N[C@@H](Cc1ccccc1)C(=O)N[C@@H](CCC(=O)O)C(=O)N[C@H](C(=O)N[C@@H](C(=O)N[C@@H](C)C(=O)O)C(C)C)C(C)C)C(C)C (Octanoyl-[dV][dDab]G[dS][dW]S[Dab][dDab]FEV[dV]A-OH)	100 (≈ 66.4 µM)	12.5 (≈ 8.3 µM)	12.5 (≈ 8.3 µM)	25 (≈ 16.6 µM)	12.5 (≈ 8.3 µM)	12.5 (≈ 8.3 µM)	50 (≈ 33.2 µM)	12.5 (≈ 8.3 µM)	6.25 (≈ 4.15 µM)	25 (≈ 16.6 µM)	50 (≈ 33.2 µM)
CCCCCCCC(=O)N[C@@H](C(=O)N[C@H](CCCCN)C(=O)NCC(=O)N[C@H](CO)C(=O)N[C@H](Cc1c[nH]c2ccccc12)C(=O)N[C@@H](CO)C(=O)N[C@@H](CCCCN)C(=O)N[C@H](CCCCN)C(=O)N[C@@H](Cc1ccccc1)C(=O)N[C@@H](CCC(=O)O)C(=O)N[C@H](C(=O)N[C@@H](C(=O)N[C@@H](C)C(=O)O)C(C)C)C(C)C)C(C)C (HELM PEPTIDE1{[CCCCCCCC(=O)[*:2]].[dV].[dK].G.[dS].[dW].S.K.[dK].F.E.V.[dV].A}$$$$V2.0)	> 100	> 100	> 100	> 100	> 100	> 100	> 100	> 100	> 100	> 100	> 100
CCCCCCCC(=O)N[C@@H](C(=O)N[C@H](CCCN)C(=O)NCC(=O)N[C@H](CO)C(=O)N[C@H](Cc1c[nH]c2ccccc12)C(=O)N[C@@H](CO)C(=O)N[C@@H](CCCN)C(=O)N[C@H](CCCN)C(=O)N[C@@H](Cc1ccccc1)C(=O)N[C@@H](CCC(=O)O)C(=O)N[C@H](C(=O)N[C@@H](C(=O)N[C@@H](C)C(=O)O)C(C)C)C(C)C)C(C)C (Octanoyl-[dV][dOrn]G[dS][dW]S[Orn][dOrn]FEV[dV]A-OH)	25 (≈ 16.1 µM)	12.5 (≈ 8.07 µM)	50 (≈ 32.3 µM)	12.5 (≈ 8.07 µM)	12.5 (≈ 8.07 µM)	25 (≈ 16.1 µM)	6.25 (≈ 4.04 µM)	12.5 (≈ 8.07 µM)	12.5 (≈ 8.07 µM)	25 (≈ 16.1 µM)	50 (≈ 32.3 µM)
CCCCCCCC(=O)N[C@@H](C(=O)N[C@H](CCCN)C(=O)NCC(=O)N[C@H](CO)C(=O)N[C@H](Cc1c[nH]c2ccccc12)C(=O)N[C@@H](CO)C(=O)N[C@@H](CCCN)C(=O)N[C@H](CCCN)C(=O)N[C@@H](Cc1ccccc1)C(=O)N[C@@H](CCC(=O)O)C(=O)N[C@H](C(=O)N[C@@H](C(=O)N[C@@H](C)C(=O)O)[C@@H](C)CC)C(C)C)C(C)C (Octanoyl-[dV][dOrn]G[dS][dW]S[Orn][dOrn]FEV[d(aIle)]A-OH)	50 (≈ 32 µM)	6.25 (≈ 4 µM)	12.5 (≈ 8 µM)	25 (≈ 16 µM)	25 (≈ 16 µM)	25 (≈ 16 µM)	50 (≈ 32 µM)	25 (≈ 16 µM)	6.25 (≈ 4 µM)	12.5 (≈ 8 µM)	50 (≈ 32 µM)
CCCCCCCC(=O)N[C@@H](C(=O)N[C@H](CCCCN)C(=O)NCC(=O)N[C@H](CO)C(=O)N[C@H](Cc1c[nH]c2ccccc12)C(=O)N[C@@H](CO)C(=O)N[C@@H](CCCCN)C(=O)N[C@H](CCCCN)C(=O)N[C@@H](Cc1ccccc1)C(=O)N[C@@H](CCC(=O)O)C(=O)N[C@H](C(=O)N[C@@H](C(=O)N[C@@H](C)C(=O)O)[C@@H](C)CC)C(C)C)C(C)C (HELM PEPTIDE1{[CCCCCCCC(=O)[*:2]].[dV].[dK].G.[dS].[dW].S.K.[dK].F.E.V.[CC[C@H](C)[C@@H](N[*:1])C(=O)[*:2]].A}$$$$V2.0)	25 (≈ 15.6 µM)	25 (≈ 15.6 µM)	50 (≈ 31.2 µM)	25 (≈ 15.6 µM)	25 (≈ 15.6 µM)	50 (≈ 31.2 µM)	100 (≈ 62.3 µM)	50 (≈ 31.2 µM)	25 (≈ 15.6 µM)	6.25 (≈ 3.89 µM)	25 (≈ 15.6 µM)
